Results published in ChEMBL document CHEMBL1158042, “Carneic acids A and B, chemotaxonomically significant antimicrobial agents from the xylariaceous ascomycete Hypoxylon carneum” (2006).
In brackets after ≈: the same amount, converted by molar mass. Starred links: 1 amine or outer side, 2 acyl side, 3 side chain; linkers in the order of their positions; H or OH if unused. Positions of bridges follow the written chain, without caps; N, C: chain ends. Non-standard residues stand in square brackets, D forms with d. Residues, ends and D or L forms follow the SMILES beside them. Chains are numbered I, II in the order given. Actinocin(1to9) = Cc1c2oc3c(C)ccc(C(=O)[*:2])c3nc-2c(C(=O)[*:1])c(N)c1=O; NMeV = CN[C@H](C(=O)O)C(C)C; Sar = CNCC(=O)O

How the values were obtained:
Type in all cases: functional
Stachybotrys chartarum = assay: Antimicrobial activity against Stachybotrys chartarum DSM 2144 after 24 hrs; details: DSM 2144, 24 h
Outline: (§1)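 Serial dilution in microtiter wells with YMG medium. Compounds in MeOH were dispensed and dried in vacuo. Spores were rinsed from well-grown 9-day-old YMG agar cultures with […], then adjusted to 10⁵ per mL. Concentrations ranged from 100 to 0.1 µg mL^-1 (eight levels). Incubation was 24 h. MIC was recorded.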

Trichoderma harzianum = assay: Antimicrobial activity against Trichoderma harzianum ATCC 64870 after 24 hrs; details: ATCC 64870, 24 h; outline: as §1
Mucor hiemalis = assay: Antimicrobial activity against Mucor hiemalis DSM 63298 after 24 hrs; details: DSM 63298, 24 h; outline: as §1
Yarrowia lipolytica = assay: Antimicrobial activity against Yarrowia lipolytica HT20after 24 hrs
Outline: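 Yeast tested by serial dilution in YMG medium. Compound films were left in wells after MeOH evaporation in vacuo. Inoculum came from an overnight YMG culture, adjusted to 10⁵ cells per mL. After 24 h incubation, the minimal inhibitory concentration was determined.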

Penicillium griseofulvum = assay: Antimicrobial activity against Penicillium griseofulvum DSM 847 after 24 hrs; details: DSM 847, 24 h; outline: as §1
Bacillus subtilis = assay: Antimicrobial activity against Bacillus subtilis ATCC 6633 after 18 hrs; details: ATCC 6633, 18 h
Outline: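 Serial broth dilution in microtiter wells. Compounds in MeOH were dispensed and the solvent evaporated in vacuo. Inoculum came from an overnight nutrient broth culture, adjusted to 10⁵ cells per mL, in NB medium. Incubation was 18 h. MIC was read as the minimal inhibitory concentration.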

| MIC (Stachybotrys chartarum) | MIC (Trichoderma harzianum) | MIC (Mucor hiemalis) | MIC (Yarrowia lipolytica) | MIC (Penicillium griseofulvum) | MIC (Bacillus subtilis) | SMILES |
| --- | --- | --- | --- | --- | --- | --- |
| > 100 µg/mL | > 100 µg/mL | 100 µg/mL (≈ 314 µM) | > 100 µg/mL | > 100 µg/mL | 100 µg/mL (≈ 314 µM) | Oc1cccc2c(-c3ccc(O)c4c(O)cccc34)ccc(O)c12 |
| > 100 µg/mL | > 100 µg/mL | > 100 µg/mL | > 100 µg/mL | > 100 µg/mL | 3.12 µg/mL (≈ 9.33 µM) | CC1(C)S[C@@H]2[C@H](NC(=O)Cc3ccccc3)C(=O)N2[C@H]1C(=O)O [PENICILLIN G] |
| 100 µg/mL (≈ 225 µM) | > 100 µg/mL | 25 µg/mL (≈ 56.3 µM) | 100 µg/mL (≈ 225 µM) | > 100 µg/mL | 50 µg/mL (≈ 113 µM) | CC(=O)OC/C=C/C1=CC2=C(CO1)C(=O)[C@](C)(O)[C@H](OC(=O)c1c(C)cc(O)cc1O)C2 [RUBIGINOSIN A] |

Continued, molecule first:

| SMILES | MIC (Stachybotrys chartarum) | MIC (Trichoderma harzianum) | MIC (Mucor hiemalis) | MIC (Yarrowia lipolytica) | MIC (Penicillium griseofulvum) | MIC (Bacillus subtilis) |
| --- | --- | --- | --- | --- | --- | --- |
| C/C=C(\C)[C@H]1C(C)=C[C@@H]2[C@@H]([C@H]1/C=C/C=C/C(=O)O)[C@H](C)CC[C@H]2O [CARNEIC ACID A] | 25 µg/mL (≈ 75.7 µM) | 50 µg/mL (≈ 151 µM) | 12.5 µg/mL (≈ 37.8 µM) | 25 µg/mL (≈ 75.7 µM) | 12 µg/mL (≈ 36.3 µM) | 50 µg/mL (≈ 151 µM) |
| CC1=C[C@@H]2[C@@H]([C@@H](/C=C/C=C/C(=O)O)[C@H]1/C(C)=C/CO)[C@H](C)CC[C@H]2O [CARNEIC ACID B] | 25 µg/mL (≈ 72.2 µM) | 50 µg/mL (≈ 144 µM) | 12.5 µg/mL (≈ 36.1 µM) | 25 µg/mL (≈ 72.2 µM) | 25 µg/mL (≈ 72.2 µM) | 50 µg/mL (≈ 144 µM) |
| Cc1c2oc3c(C)ccc(C(=O)N[C@@H]4C(=O)N[C@H](C(C)C)C(=O)N5CCC[C@H]5C(=O)N(C)CC(=O)N(C)[C@@H](C(C)C)C(=O)O[C@@H]4C)c3nc-2c(C(=O)N[C@@H]2C(=O)N[C@H](C(C)C)C(=O)N3CCC[C@H]3C(=O)N(C)CC(=O)N(C)[C@@H](C(C)C)C(=O)O[C@@H]2C)c(N)c1=O [DACTINOMYCIN] (I: T[dV]P[Sar][NMeV] / II: T[dV]P[Sar][NMeV]; ester I:1-I:C, II:1-II:C; linker I:N-II:N via Actinocin(1to9)) | 3.12 µg/mL (≈ 2.49 µM) | 6.25 µg/mL (≈ 4.98 µM) | 3.12 µg/mL (≈ 2.49 µM) | 6.25 µg/mL (≈ 4.98 µM) | 3.12 µg/mL (≈ 2.49 µM) | > 100 µg/mL |
